# Bioassay records as filed in PubChem.
# PP5 inh: inhibitors of human protein phosphatase 5 (PP5); inhibition, % at 6.7 µM; 0.18% of 320,000 active; AID 1987; purified PP5c, OMFP substrate fluorescence; P53041;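 active = inhibition above the campaign's mean inhibition across all tested compounds plus 3 SD, cut at about 9.5% in these data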;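 also: 0% = DMSO only and 100% = 100 µM cantharidin control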
# GASC-1 inh: inhibitors of human GASC-1 (JMJD2C) demethylase. AID 2099. inhibition, % at 2.35 µM. 0.069% of 330,000 active. GST-JMJD2C(1-420) H3K9me3 demethylation, DELFIA europium. Q9H3R0;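 active = more than half of a compound's replicate wells show inhibition beyond 50%, single wells judged on their own value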;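 also: signal counts dimethyl H3K9 product captured on neutravidin plate; 0% = median of DMSO wells and 100% = 0.3 times that DMSO median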
# PP1 inh: counter-screen for PP5 inhibitors: inhibitors of human PP1-alpha | P62136 | purified PP1alpha, OMFP fluorescence | inhibition, % at 6.7 µM | 0.9% of 320,000 active | AID 2235;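 active = inhibition above the mean inhibition of all tested compounds plus 3 SD, computed separately for each screening campaign, cut at about 15% in these data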
# Target sequence (P62136 whole entry, looked up): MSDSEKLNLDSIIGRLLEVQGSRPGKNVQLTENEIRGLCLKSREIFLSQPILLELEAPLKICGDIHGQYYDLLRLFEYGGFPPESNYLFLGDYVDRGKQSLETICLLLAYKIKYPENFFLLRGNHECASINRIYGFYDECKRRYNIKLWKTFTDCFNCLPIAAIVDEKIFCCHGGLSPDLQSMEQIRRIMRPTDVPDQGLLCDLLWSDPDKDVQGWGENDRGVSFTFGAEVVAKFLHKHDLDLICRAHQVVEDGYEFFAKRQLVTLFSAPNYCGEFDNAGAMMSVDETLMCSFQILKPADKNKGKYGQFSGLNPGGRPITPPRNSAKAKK
# m5-HT2A agonist: activates the mouse 5-HT2A serotonin receptor; P35363; CHO-K1 mHTR2A beta-arrestin complementation, luminescence; percent of 30 µM serotonin response; activation, % at 7.6 µM; 0.66% of 360,000 active; AID 624169;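 active = activation above a run cutoff, the mean activation of all tested compounds plus 3 SD, cut at about 14% in these data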;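 also: 0% = plate median of compound wells and 100% = 30 µM serotonin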
# T cell HTS: modulates CD8 T cell binding to vesicles; 0.068% of 330,000 active; response (vesicle binding), % at 7 µM; 2C CD8+ T cell-vesicle binding, flow cytometry; hits give low values;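 active = response, share of CD8 T cells binding vesicles, and their 90th percentile fluorescence all below set limits, cut at about 80% in these data, passing the limit was not always enough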;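 also: values below 100% mean blocked vesicle binding to the CD8+ T cells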
#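 incubation = binding step 1.5 h, 37 °C, antibody labelling 20 min, ice | test system = 2C mouse CD8+ T cells | read-out basis = percent CD8+ FL2 mean versus row control | controls = Peptide-free naked vesicles (low) and QL9 vesicles with 0.7% DMSO vehicle (high) | detection = flow cytometry of vesicle-bound cells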
# MOR ag counter: OPRM1 agonism in mouse HTR2A counterscreen | 5.3% of 2,300 active | U2OS OPRM1 beta-arrestin PathHunter, luminescence; DMSO 0%, DAMGO 9.3 µM 100% | activation, % at 9.3 µM | shares compounds with m5-HT2A agonist;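 active = mean activation above the mean of DMSO-only wells plus 3 SD, cut at about 0.5% in these data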
# m5-HT2A ag conf: mouse HTR2A agonism confirmed. CHO-K1 PathHunter beta-arrestin recruitment, luminescence; DMSO 0%, 30 µM serotonin 100%. shares compounds with m5-HT2A agonist. 19% of 2,300 active. activation, % at 7.6 µM;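 active = mean activation across triplicates above the hit threshold derived in the original primary screen, cut at about 15% in these data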
# * = called active by the depositor; i = inactive; nt = no result shown. An excerpt weighted towards active compounds, which were near 1.7% of everything screened.
SMILES,PP5 inh,GASC-1 inh,PP1 inh,m5-HT2A agonist,T cell HTS,MOR ag counter,m5-HT2A ag conf
Cc1ccc(C)c(CN2CCN(c3ncccn3)CC2)c1,1,0,4,17*,178,0,62*
COC(=O)CNc1c(-c2ccccn2)nc2ccc(Br)cn12,1,5,2,19*,367,-1,-4
O=C1CN(C(=O)c2ccc(Br)o2)C(c2ccccc2)c2cc(Br)ccc2N1 (configuration not stated),4,-15,4,6,798,nt,nt
COc1cccc(C(=O)Nc2nc(-c3ccc4c(c3)OCO4)cs2)c1,3,8,4,16*,205,-1,-6
CCOC(=O)c1sc(Nc2ccc(OCC)cc2)nc1C,6,-1,4,5,301,nt,nt
COc1ccc(S(=O)(=O)N2CCC(N3CCN(Cc4ccccc4)CC3)CC2)cc1,2,-20,-5,22*,205,-1,42*
CCCCN(C)C1=CC2=CC(=C(C#N)C#N)CCC2CC1 (configuration not stated),-57,11,-72,5,576,nt,nt
Cc1ccc(OCC(=O)N2CC(C)CC(C)C2)c([N+](=O)[O-])n1 (configuration not stated),nt,2,nt,-3,263,nt,nt
COc1ccc(C)c2sc(N(CCN(C)C)C(=O)/C=C/c3cccs3)nc12,1,-6,0,24*,237,1.0*,12
CSc1nsc(SC)c1-c1ccc(Cl)cc1,nt,nt,nt,0,nt,nt,nt
COc1ccc(C2/C(=C(/O)c3ccc(C)cc3)C(=O)C(=O)N2c2ccccn2)cc1OC (configuration not stated),-1,0,4,4,197,nt,nt
O=C(c1ccc(OCc2cn3ccccc3n2)cc1)N1CCN(S(=O)(=O)c2ccccc2F)CC1,nt,nt,nt,20*,nt,0,-2
CC(C)c1ccc(NC(=O)COc2ccc(S(=O)(=O)N3CCOCC3)cc2)cc1,-1,-12,-2,-5,202,nt,nt
CC1CN(C2=NC(=O)/C(=C/c3ccncc3)S2)CC(C)O1 (configuration not stated),-1,-13,-3,-2,150,nt,nt
Cc1cc(C(C)(C)C)ccc1OCC(=O)N/N=C\c1c(C)n(C)n(-c2ccccc2)c1=O,2,-1,1,-11,194,nt,nt
CCCCN(C(=O)C1CCCO1)c1c(N)n(CC(C)C)c(=O)[nH]c1=O (configuration not stated),-2,15,-5,5,554,nt,nt
CCOC(=O)CN1CCS(=O)(=O)CC1,-1,33,-1,16*,172,0,2
Cc1cccc(C)c1OCC(=O)Nc1ccccc1C(=O)N1CCOCC1,0,-1,-1,25*,133,-1,1
COc1ccc2c(c1)c(=O)oc1cc(OCC(=O)NC3CC3)ccc12,2,-1,-3,15*,314,0,-4
N#Cc1c(/N=C/c2ccco2)sc2c1CCCCC2,2,-2,3,14*,76,0,21*
CCOc1ccc(CCN2C(=S)N([C@@H](Cc3ccc(O)cc3)CN3CCC[C@@H]3CN3C(=S)NC[C@@H]3Cc3ccccc3)C[C@@H]2Cc2ccc(O)cc2)cc1,nt,nt,nt,-2,nt,nt,nt
Nc1ccc(S(=O)(=O)Nc2ccnn2-c2ccccc2)cc1,0,-41,-1,19*,122,-1,-4
Cc1ccc(C)c(S(=O)(=O)N2CCN(c3ncccn3)CC2)c1,0,11,0,0,224,nt,nt
O=C(NCc1nnnn1-c1ccc(F)cc1)C(=O)c1c[nH]c2ccccc12,nt,nt,nt,-2,nt,nt,nt
C/C(CC(=O)Nc1ccccn1)=N\NC(=O)C(=O)Nc1cccc(C)c1,2,-9,2,0,201,nt,nt
O=C(Nc1ccc(F)cc1F)Nc1ccccc1C(=O)NCCN1CCNC1=O,-2,7,-4,40*,480,0,-1
CCN(CC)CCCNC(=O)c1cc2nc3c(c(C(F)(F)F)n2n1)CCc1ccccc1-3,4,-37,-2,-4,186,nt,nt
O=C(NN=Cc1cc(Br)c(O)c(Br)c1)c1ccccc1NS(=O)(=O)c1cccs1,nt,11,nt,0,451,nt,nt
C=C(C)c1cccc(C(C)(C)NC(=O)Nc2ccc(C)cn2)c1,1,-8,6,15*,248,0,32*
COc1cc(/C=N/NC(=O)c2cc(-c3ccco3)nc3ccccc23)cc(OC)c1O,0,8,12,1,190,nt,nt
